In ChEMBL document CHEMBL1142281, “New 1,2,3,4-tetrahydroisoquinoline derivatives as modulators of proteolytic cleavage of amyloid precursor proteins” (Bioorg Med Chem, 2008):
The source made the active and inactive calls. No cut-off for these calls is given here.

How the values were obtained:
[1] = Lipophilicity, log P of the compound; format: physicochemical; conditions: octanol/water
[2] = Inhibition of monoamino oxidase B from F344/N rat brain cortex
[3] = target: Mitogen-activated protein kinase; ERK1/ERK2 (Homo sapiens) (UniProt P27361+P28482); test: Activation of ERK1/2 in T20 cells at 10 uM relative to nontreated cells; format: cell-based
How it was run: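 T20 cells plated at 5 × 10⁵/well, grown 18 h at 37 °C, then 18 h with tetracycline 1 µg/ml. Medium switched to DMEM with 0.5% FBS and compounds added at 10 µM. Lysis in Tris-HCl pH 8.0 buffer with Triton X-100 and inhibitors; 50 lg protein run on 12% SDS-PAGE and immunoblotted for phospho-ERK1/2 and total ERK1/2. Read-out p-ERK/ERK % of untreated; three experiments.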

[4] = Increase in sAPP alpha secretion in gamma-30 cells; format: functional, cell-based
How it was run: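 Conditioned media from c-30 cells (full-length APP with human PS1, Aph-1a2, Pen-2), normalised to lysate protein content. Immunoprecipitated with rabbit polyclonal anti-Ab1–17, separated by SDS–PAGE and Western blotted with mouse monoclonal 6E10 to detect sAPPa.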

[5] = system: T20; test: Inhibition of gamma secretase in T20 cells assessed as amyloid precursor protein cleavage at 10 uM after 24 hrs by luciferase reporter gene assay; format: cell-based; parameters: scale not given: the % may be the effect or the level left
How it was run: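 T20 cells (stable C99-luciferase reporter line, kept in hygromycin/blasticidin/zeocin medium) plated 2 × 10⁴/well and held 24 h at 37 °C. Compounds added at 10 µM final with tetracycline 1 µg/ml for 24 h at 37 °C. Luminescence read with Steady-Glo reagent as fold luciferase activation versus DMSO; triplicates.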

Sequence of Mitogen-activated protein kinase; ERK1/ERK2 (Homo sapiens) (P27361 whole entry, looked up): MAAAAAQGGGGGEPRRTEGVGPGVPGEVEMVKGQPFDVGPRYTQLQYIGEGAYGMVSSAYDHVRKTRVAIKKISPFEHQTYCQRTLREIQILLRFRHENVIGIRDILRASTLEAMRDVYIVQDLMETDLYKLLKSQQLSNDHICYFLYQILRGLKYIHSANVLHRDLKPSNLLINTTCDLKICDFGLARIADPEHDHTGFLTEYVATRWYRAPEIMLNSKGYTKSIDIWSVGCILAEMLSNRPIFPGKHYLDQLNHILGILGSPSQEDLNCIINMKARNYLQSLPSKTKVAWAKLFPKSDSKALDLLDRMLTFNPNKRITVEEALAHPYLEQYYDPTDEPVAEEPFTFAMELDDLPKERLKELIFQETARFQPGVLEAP
Sequence of Mitogen-activated protein kinase; ERK1/ERK2 (Homo sapiens) (P28482 whole entry, looked up): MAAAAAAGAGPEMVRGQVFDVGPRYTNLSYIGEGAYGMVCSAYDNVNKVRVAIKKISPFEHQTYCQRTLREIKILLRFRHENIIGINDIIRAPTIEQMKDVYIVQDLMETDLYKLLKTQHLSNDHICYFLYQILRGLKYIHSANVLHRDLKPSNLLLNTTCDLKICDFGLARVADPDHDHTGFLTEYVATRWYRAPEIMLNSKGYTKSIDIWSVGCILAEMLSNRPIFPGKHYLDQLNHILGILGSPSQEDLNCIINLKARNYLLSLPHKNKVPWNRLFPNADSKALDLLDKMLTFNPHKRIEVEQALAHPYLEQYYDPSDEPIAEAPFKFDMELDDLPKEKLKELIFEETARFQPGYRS

For `C#CCN1CCc2ccc(OC(=O)N3CCOCC3)cc2C1`, the logP [1] was 1.57 and the IC50 [2] was 18.7 µM.
In the case of `C#CCN[C@@H]1CCc2ccccc21` [RASAGILINE], the logP [1] is reported as 2.29, the IC50 [2] is reported as 2.1 µM and the Activity [3] is reported as 131%.
In the case of `CCN(C)C(=O)Oc1ccc2c(c1)CN(CC1CC1)CC2`, the Activity [4] is reported as “Active”, the logP [1] is reported as 2.69 and the IC50 [2] is reported as 12.8 µM. It also gave an Activity [3] of 131% and an Activity [5] of 35%.
Compound `O=C(Oc1ccc2c(c1)CN(CC1CC1)CC2)N1CCCC1` has a logP [1] of 2.67 and an IC50 [2] of 14.9 µM.
With `O=C(Oc1ccc2c(c1)CN(CC1CC1)CC2)N1CCOCC1` the Activity [4] was “Active”, the logP [1] was 2.29 and the IC50 [2] was 18.5 µM. For the same compound, the Activity [3] was 138% and the Activity [5] was 35%.
`C#CCN1CCc2ccc(OC(=O)N3CCCCC3)cc2C1` showed a logP [1] of 2.63 and an IC50 [2] of 15.7 µM.
Compound `C#CCN1CCc2ccc(OC(=O)N3CCCC3)cc2C1` has a logP [1] of 2.23 and an IC50 [2] of 13.9 µM.
`C#CCN1CCc2ccc(OC(=O)N(C)CC)cc2C1` showed a logP [1] of 2.25 and an IC50 [2] of 21.5 µM.
With `O=C(Oc1ccc2c(c1)CN(CC1CC1)CC2)N1CCCCC1` the Activity [4] was “Active”, the logP [1] was 3.09 and the IC50 [2] was 11.6 µM. The Activity [3] was 155% and the Activity [5] was 35%.
